The values below come from the RNAGym collection of RNA variant scans (doi:10.1038/nmeth.2970).

Sequences and labels used below:
B1: NELF-E aptamer (parent)
chain: CCCAACGACUGCCGAGCGAGAUUACGCUUGAGCGCCCCACUGAGGAUGCCCACGGGCGAUUGGGGCACGG

Variants of B1 are the subject of the data set. The experiment in a line: HiTS-RAP. Conditions: with NELF-E (Drosophila). The method in brief:
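Kd came from weighted Hill fits to the first binding curve, with intensities normalised to sequencing intensity and averaged per sequence, keeping only fits whose variance was below 1,000,000. That curve was imaged on an Illumina GAIIx flowcell, where sequenced aptamer DNA templates with a T7 promoter and ter site had been transcribed in situ by T7 RNA polymerase and halted by GST-Tus (30 minutes, 37°C). Before each image, clusters equilibrated for 30 minutes at room temperature with NELF-E-mOrange at 0.064 to 1000 nM in HEPES binding buffer.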
For orientation: Kd means the equilibrium constant for the complex coming apart. With CCCGACGACUGCCGAACGAGAUUACGCUUGAGCGCCCCACUGAGGAUGCCCACGGGCGAUUGGGGCACGG, the Kd turned out to be 6.14 nM.
CCCGACGACUGCCGAGCGAGAUUACGUUUGAGCGCCCCACUGAGGAUGCCCACGGGCGAUUGGGGCACGG: the dissociation constant (Kd) is 4.47 nM.
With CCCGACGACUGCCGAGCGAGAUUACGGUUGAGCGCCCCACUGAGGAUGCCCACGGGCGAUUGGGGCACGG the figure was 5.73 nM; with CCCGACGACUGCCGAGCGAGAUUACGAUUGAGCGCCCCACUGAGGAUGCCCACGGGCGAUUGGGGCACGG, 5.54 nM; with CCCGACGACUGCCGAGCGAGAUUACGCUUGAGCGCCCUACUGAGGAUGCCCACGGGCGAUUGGGGCACGG, 8.59 nM.
With CCCGACGACUGCCGAGCGAGAUUACGCUUGAGCGCCCAACUGAGGAUGCCCACGGGCGAUUGGGGCACGG the figure was 44.4 nM; with CCCGACGACUGCCGAGCGAGAUUACGCUUGAGCGCCCCACUGAGGAUGCCCACGGGCGUUUGGGGCACGG, 113 nM.
The figure for CCCGACGACUGCCGAGCGAGAUUACGCUUGAGCGCCCCACUGAGGAUGCCCACGGGCGGUUGGGGCACGG is 40 nM.
As for CCCGACGACUGCCGAGCGAGAUUACGCUUGAGCGCCCCACUGAGGAUGCCCACGGGUGAUUGGGGCACGG, the Kd was 5.88 nM.
As for CCCGACGACUGCCGAGCGAGAUUACGCUUGAGCGCCCCACUGAGGAUGCCCACGGGGGAUUGGGGCACGG, the Kd came out at 7.07 nM.
With CCCGACGACUGCCGAGCGAGAUUACGCUUGAGCGCCCCACUGAGGAUGCCCACGGGCGAUUGGGGUACGG the figure was 5.13 nM; with CCCGACGACUGCCGAGCGAGAUUACGCUUGAGCGCCCCACUGAGGAUGCCCACGGGCGAUUGGGGGACGG, 5.69 nM.
The figure for CCCGACGACUGCCGAGCGAGAUUACGCUUGAGCGCCCCACUGAGGUUGCCCACGGGCGAUUGGGGCACGG is 72.7 nM.
The figure for CCCGACGACUGCCGAGCGAGAUUACGCUUGAGCGCCCCACUGAGGGUGCCCACGGGCGAUUGGGGCACGG is 37.6 nM; for CCCGACGAUUGCCGAGCGAGAUUACGCUUGAGCGCCCCACUGAGGAUGCCCACGGGCGAUUGGGGCACGG it is 5.95 nM; for CCCGACGAAUGCCGAGCGAGAUUACGCUUGAGCGCCCCACUGAGGAUGCCCACGGGCGAUUGGGGCACGG it is 6.66 nM.
Take CCCGACGAGUGCCGAGCGAGAUUACGCUUGAGCGCCCCACUGAGGAUGCCCACGGGCGAUUGGGGCACGG: the Kd was 5.74 nM.
With CCCGACGACUGCCGAGCGAGAUUACGCUUGAGCGCCCCACUGAGGAUGCCCACGGGCGAUUGGGGCCCGG the figure was 5.34 nM; with CCCGACGACUGCCGAGCGAGAUUACGCUUGAGCGCCCCACUGAGGAUGCCCACGGGCGAUUGGGGCGCGG, 6.54 nM.
With CCCGACGACUGCCGAGCGAGAUUACGCUUGAGCGCCCCACUGAGGAUGCCCACGGGCGAUUGGGGCUCGG the figure was 6.47 nM; with CCCGACGACUGCCGAGCGAGAUUACGCUUGAGCGCGCCACUGAGGAUGCCCACGGGCGAUUGGGGCACGG, 10.4 nM; with CCCGACGACUGCCGAGCGAGAUUACGCUUGAGCGCUCCACUGAGGAUGCCCACGGGCGAUUGGGGCACGG, 7.32 nM.
Take CCCGACGACUGCCGAGCGAGAUUACGCUUGAGCGCACCACUGAGGAUGCCCACGGGCGAUUGGGGCACGG: the Kd amounted to 7.98 nM.
As for CCCGACGACUGCCAAGCGAGAUUACGCUUGAGCGCCCCACUGAGGAUGCCCACGGGCGAUUGGGGCACGG, the equilibrium dissociation constant (Kd) stood at 5.98 nM.
The figure for CCCGACGACUGCCUAGCGAGAUUACGCUUGAGCGCCCCACUGAGGAUGCCCACGGGCGAUUGGGGCACGG is 6.38 nM; for CCCGACGACUGCAGAGCGAGAUUACGCUUGAGCGCCCCACUGAGGAUGCCCACGGGCGAUUGGGGCACGG it is 5.91 nM; for CCCGACGACUGCUGAGCGAGAUUACGCUUGAGCGCCCCACUGAGGAUGCCCACGGGCGAUUGGGGCACGG it is 4.78 nM.
With CCCGACGACUGCGGAGCGAGAUUACGCUUGAGCGCCCCACUGAGGAUGCCCACGGGCGAUUGGGGCACGG the figure was 5.3 nM; with CCCGACGACUGCCGAGCGAGAUUACGCUUGAGCGCCCCAUUGAGGAUGCCCACGGGCGAUUGGGGCACGG, 64.8 nM.
As to CCCGACGACUGCCGAGCGAGAUUACGCUUGAGCGCCCCAGUGAGGAUGCCCACGGGCGAUUGGGGCACGG, the Kd came to 6.29 nM.
CCCGACGACUGCCGAGCGAGAUUACGCUUGAGCGCCCCACUGAGGAUGCGCACGGGCGAUUGGGGCACGG: the Kd was 10.4 nM.
With CCCGACGACUGCCGAGCGAGAUUACGCUUGAGCGCCCCACUGAGGAUGCACACGGGCGAUUGGGGCACGG the figure was 17.7 nM; with CCCGACGACUGCCGAGCGAGAUUACGCUUGAGCGCCCCACUGAGGAUGCUCACGGGCGAUUGGGGCACGG, 14.2 nM; with CCCGACGACUGCCGAGCGAGAUUAUGCUUGAGCGCCCCACUGAGGAUGCCCACGGGCGAUUGGGGCACGG, 6.15 nM.
With CCCGACGACUGCCGAGCGAGAUUAGGCUUGAGCGCCCCACUGAGGAUGCCCACGGGCGAUUGGGGCACGG the figure was 5.98 nM; with CCCGACGACUGCCGAGCGAGAUUAAGCUUGAGCGCCCCACUGAGGAUGCCCACGGGCGAUUGGGGCACGG, 6.24 nM; with CCCGACGACUGCCGAGCGAGAUUACGCUUGAGCGCCCCACUGGGGAUGCCCACGGGCGAUUGGGGCACGG, 22.2 nM.
In the case of CCCGACGACUGCCGAGCGAGAUUACGCUUGAGCGCCCCACUGUGGAUGCCCACGGGCGAUUGGGGCACGG, the Kd was determined as 57 nM.
